Autophagy mod: modulators of autophagy | MEF GFP-LC3 puncta imaging; test concentration mostly 10 µM | calls only at 10 µM (by protocol) | 190,000 compounds, 0.98% hits | AID 463193;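 active means percentage of spot-positive cells more than 3 SD above its plate mean, without a fluorescence outlier flag or 80% toxicity; inconclusive means no clear call, values can overlap the other calls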
Arbovirus inh: antivirals against arbovirus infection. arbovirus infection cell-based antiviral screen. inhibition, % at 10 µM. 200,000 compounds, 0.37% hits; in the data active means inhibition above about 30%
MT stabilize HCS: stabilizes microtubules in HeLa cells | % tubulin-high responders, % at 10 µM | HeLa tubulin immunostaining HCS, 24 h; share of cells brighter than vehicle mean+2SD | 200,000 compounds, 0.83% hits;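 active means plate Z-score above 3 for both tubulin-high and condensed-nucleus cell shares, with cell loss under 80%, at 10 µM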;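 further: anti alpha tubulin signal scored within the nucleus-defined area of each cell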
ABCG2 block: inhibitors of human ABCG2 transporter, ABCB1 counter-screen; inhibition, % at 6.6 µM; AID 1325; Q9UNQ0; 190,000 compounds, 0.1% hits; IgMXP3 cells, JC-1 efflux, flow cytometry;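 active means inhibition above 80%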
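Test system: IgMXP3 (ABCG2) plus far-red-tagged CCRF-Adr (ABCB1) cells. Reagent: JC-1 dye as substrate. Timing: 10 min exposure at 25 °C with rotation, no wash. Measured by: flow cytometric JC-1 green MFI at 530 nm. Read-out: percent efflux inhibition, scaled nicardipine 100% to DMSO 0%. Control set: nicardipine and DMSO wells.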
ABCB1 block: human ABCB1 inhibition, ABCG2 as counter-screen. P08183. CCRF-Adr cells, JC-1 efflux, flow cytometry. inhibition, % at 6.6 µM. 190,000 compounds, 0.067% hits; in the data active means inhibition above about 40%;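 further: higher value means more JC-1 retained so stronger ABCB1 efflux block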
Target sequence (P08183 whole entry, looked up): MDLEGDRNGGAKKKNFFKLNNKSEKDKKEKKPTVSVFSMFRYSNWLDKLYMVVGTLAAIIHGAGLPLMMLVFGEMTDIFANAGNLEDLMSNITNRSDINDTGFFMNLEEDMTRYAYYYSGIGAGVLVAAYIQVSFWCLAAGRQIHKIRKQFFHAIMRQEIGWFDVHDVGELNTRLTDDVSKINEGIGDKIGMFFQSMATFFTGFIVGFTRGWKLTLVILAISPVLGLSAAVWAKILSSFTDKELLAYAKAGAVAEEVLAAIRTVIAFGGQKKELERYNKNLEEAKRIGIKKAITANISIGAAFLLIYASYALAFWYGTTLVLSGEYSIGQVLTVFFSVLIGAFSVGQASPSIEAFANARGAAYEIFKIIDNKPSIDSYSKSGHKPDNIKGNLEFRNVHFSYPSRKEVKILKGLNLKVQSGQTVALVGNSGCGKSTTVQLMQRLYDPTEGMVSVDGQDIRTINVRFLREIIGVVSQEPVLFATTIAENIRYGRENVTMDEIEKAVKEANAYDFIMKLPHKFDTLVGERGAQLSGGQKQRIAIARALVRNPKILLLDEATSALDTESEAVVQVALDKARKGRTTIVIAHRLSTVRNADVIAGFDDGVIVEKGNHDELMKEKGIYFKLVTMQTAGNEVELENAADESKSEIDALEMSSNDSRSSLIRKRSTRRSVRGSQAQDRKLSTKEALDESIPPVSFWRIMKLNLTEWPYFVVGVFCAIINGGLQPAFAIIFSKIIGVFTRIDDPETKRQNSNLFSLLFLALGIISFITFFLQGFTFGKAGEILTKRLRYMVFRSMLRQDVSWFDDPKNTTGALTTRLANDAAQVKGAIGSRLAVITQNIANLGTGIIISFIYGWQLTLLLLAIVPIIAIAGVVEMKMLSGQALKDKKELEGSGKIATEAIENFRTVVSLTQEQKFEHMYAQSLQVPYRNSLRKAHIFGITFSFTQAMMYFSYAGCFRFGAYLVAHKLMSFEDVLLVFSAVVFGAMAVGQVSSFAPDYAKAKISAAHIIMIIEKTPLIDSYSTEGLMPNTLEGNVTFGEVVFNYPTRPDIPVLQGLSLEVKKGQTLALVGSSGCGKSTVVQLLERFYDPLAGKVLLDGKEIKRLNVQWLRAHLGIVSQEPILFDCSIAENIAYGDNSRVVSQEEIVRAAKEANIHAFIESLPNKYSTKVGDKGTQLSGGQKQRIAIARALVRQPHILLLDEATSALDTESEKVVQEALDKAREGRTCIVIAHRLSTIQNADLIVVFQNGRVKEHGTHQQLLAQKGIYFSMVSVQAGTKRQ
bCat nuc transl: beta-catenin nuclear translocation modulation; HeLa beta-catenin nuclear translocation, immunofluorescence imaging; nuclear translocation activity, % at 5 µM; 190,000 compounds, 0.3% hits; AID 1665;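 active means nuclear translocation activity above 50% at 5 µM, with a well cell count of 50 or more; inconclusive means wells under 50 cells across six images, flagged as toxic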;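 further: per-cell ratio of nuclear to cytoplasmic median beta-catenin stain intensity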
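Test system: HeLa cells, endogenous beta-catenin; Compound: single 5 µM dose plus 0.02–20 µM confirmation series; Times: compound exposure 24 h at 37°C; Signal: fluorescence imaging of beta-catenin antibody stain plus DAPI; Read-out: % activation, nuclear-to-cytoplasmic median beta-catenin signal ratio per cell.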
Large screens that a line does not name were inactive. This is a sample that favours compounds with a hit; in the whole collection about 2.1% have one here.

Cc1nnc(SCC(=O)Nc2nccs2)n(N)c1=O	none
CCc1onc(C)c1C(=O)Nc1ccc2c(c1)OCO2	none
COc1ccc(/C=C2\C(=O)NCC(=O)N2Cc2ccccc2)cc1	MT stabilize HCS 32
Cc1onc(-c2ccccc2Cl)c1C(=O)N1CCN(c2ccccc2)CC1	none
COc1cc(CNc2nnnn2C)ccc1OCc1ccc(F)cc1Cl	none
COc1ccc2c(Cl)c(C(=O)N/N=C/c3ccc4c(c3)OCO4)sc2c1	none
COc1cc2c(cc1OC)C(c1cccs1)N(C(=O)c1ccncc1)CC2 (stereo not given)	MT stabilize HCS 23
N/C(=N\OC(=O)COc1ccccc1Cl)c1ccc(Cl)cc1	none
CCCCOc1ccccc1C1CC(=O)NC2=C1C(=O)CCC2 (stereo not given)	MT stabilize HCS 48, bCat nuc transl 109
C/C(=N\NC(=O)c1ccc(CN2CCOCC2)cc1)c1ccc(NC(=O)c2ccccc2)cc1	none
O=[N+]([O-])c1ccc(Oc2ccc(/C=N/O)cc2)nc1	none
NNC(=S)NC1CCCCCCCCCCC1	none (no result: Autophagy mod, Arbovirus inh, MT stabilize HCS, ABCG2 block, ABCB1 block)
Cn1c(NC(=O)C2CCCC2)cc(=O)n(C)c1=O	none (no result: Autophagy mod)
COc1ccc(C(=O)c2sc3nc(-c4ccccc4)ccc3c2N)cc1	Autophagy mod active
COc1cccc(/C=C/C(=O)c2cccc([N+](=O)[O-])c2)c1OC	Autophagy mod active
CC1=C(C(=O)OCc2ccccc2)C(c2cccs2)NC(=O)N1CCCC(=O)O (stereo not given)	none
Cc1c(C(=O)N/N=C/c2ccc(Cl)cc2)[nH]c2ccc(Cl)cc12	bCat nuc transl 119
O=C(Nc1ccccc1)c1ccc2snnc2c1	none
CN1CCN(c2nc(-c3ccccc3)nc(-c3ccccc3)c2C#N)CC1	MT stabilize HCS 9.8
O=C(Nc1ccc(Cl)c(C(F)(F)F)c1)NC1CC2CCCC(C1)N2C1CC1 (stereo not given)	Autophagy mod active (no result: Arbovirus inh, ABCG2 block, ABCB1 block, bCat nuc transl)
COc1ccc(-c2csc(Nc3ccc(S(=O)(=O)Nc4cc(C)on4)cc3)n2)cc1	Arbovirus inh 30
CC(C)C1Oc2ccccc2N(CC(=O)N(Cc2ccncc2)Cc2ccco2)C1=O (stereo not given)	none
N#CCSc1nnc(-c2sc3ccccc3c2Cl)o1	Autophagy mod active
N#CC1=C(N)Oc2c(ccc3cccnc23)C1c1cccnc1 (stereo not given)	MT stabilize HCS 22, bCat nuc transl 56
O=[N+]([O-])c1ccc(N/N=C/c2ccc[nH]2)cc1	Autophagy mod active
N#C/C(=C\c1cn[nH]c1-c1ccc(Cl)cc1)C(=O)NCc1ccccc1	Arbovirus inh 37
CCOc1ccc(C(=O)Nc2cc(C)c3c(=O)oc4ccccc4c3n2)cc1	Autophagy mod active (no result: bCat nuc transl)
COC(=O)c1sc2ccccc2c1-n1cccc1C(=O)C(=O)Nc1ccccc1	none (no result: bCat nuc transl)
COC(=O)c1ccc(NC(=O)Nc2ccc(F)cc2F)cc1	Autophagy mod active
Cn1cc(Cl)c(C(=O)NC(=S)Nc2sc3c(c2C#N)CCCCC3)n1	Autophagy mod active (no result: ABCB1 block)
COc1ccccc1C(=O)NNC(=O)c1cccc(Cl)c1	Autophagy mod active
Brc1ccc(-c2ccc(/C=N/Nc3nncc(-c4ccccc4)n3)o2)cc1	Autophagy mod active
COCCN1C(=O)/C(=C/c2ccc(N3CCCC3)cc2C)SC1=S	Autophagy mod active, ABCG2 block 91, ABCB1 block 67
COc1ccc(-c2cc(C#N)nc(N3CCN(C)CC3)n2)cc1	none
NC(=O)c1cc([N+](=O)[O-])ccc1NCc1cccnc1	Arbovirus inh 37.0
Cc1cc(=O)[nH]c(SCC(=O)Nc2ncc(S(=O)(=O)c3ccc([N+](=O)[O-])cc3)s2)n1	none
CC(C)c1nc2sc3c(NCc4ccccc4)ncnc3c2c2c1COC(C)(C)C2	Autophagy mod active (no result: bCat nuc transl)
N#Cc1cc2c(nc1SCC(=O)Nc1sc3c(c1C#N)CCC3)CCC2	none
CCN(CC)c1ccc(/C=N/NC(=O)c2cccc(S(=O)(=O)Nc3ccccc3OC)c2)c(O)c1	Autophagy mod active (no result: bCat nuc transl)
O=C(/C=C/c1ccccc1)NC(N1CCOCC1)C(Cl)(Cl)Cl (stereo not given)	none
CCOc1ccccc1C1CC(=O)Nc2cc3c(cc21)OCCO3 (stereo not given)	none
CC(C)Cc1csc(NC(=O)c2ccccc2Cl)c1C(=O)O	Arbovirus inh 66
Cc1ccc(S(=O)(=O)N2CCC(C(=O)N3CCC[C@H]3C(=O)NCc3ccccc3)CC2)cc1	none
CC(C(=O)Nc1ccccc1-c1ccccc1)N1CCN(S(=O)(=O)c2ccccc2)CC1 (stereo not given)	Arbovirus inh 61
O=C(O)c1ccc(COc2ccccc2/C=C2\NC(=O)N(Cc3ccccc3)C2=O)cc1	none
Cc1cccc(CSc2ncc(CO)n2C)c1	none (no result: bCat nuc transl)
O=S(=O)(c1ccc(Cl)cc1)c1snnc1-c1ccccc1	MT stabilize HCS 16.6 (no result: bCat nuc transl)
CCOc1ccc(NC(=O)/C=C/c2ccccc2)c([N+](=O)[O-])c1	MT stabilize HCS 24
Cn1c(NNC(=O)C2CCCCC2)cc(=O)n(C)c1=O	Autophagy mod active (no result: MT stabilize HCS)
Cc1c(-c2nc(-c3ccc(C(F)(F)F)cc3)no2)n(C)oc1=O	none (no result: Autophagy mod, Arbovirus inh, MT stabilize HCS, ABCG2 block, ABCB1 block)
COc1ccc(-c2csc(Nc3ncccc3C)n2)cc1	none
O=S(=O)(c1ccc(F)cc1)c1snnc1-c1ccccc1	none
Cc1ccc(NC(=O)CN(C)CC(=O)Nc2ccccc2Oc2ccccc2)cc1	Autophagy mod active
N#Cc1ccccc1NC(=O)c1ccccc1OCC(=O)NCc1ccco1	Arbovirus inh 31 (no result: bCat nuc transl)
O=C(Nc1cccc(Cl)c1)/C(=C\c1cccnc1)NC(=O)c1ccco1	none
CC(C)(C)C(=O)Cn1c(=N)n(Cc2ccccc2)c2ccccc21	none
CC1(C)Oc2ccc(C(=O)NC3CCCC3)cc2N(CC(=O)N2CCOCC2)C1=O	Autophagy mod active
CCOC(=O)c1[nH]c(C)c(CN(C(C)=O)c2ccc(OCC)cc2)c1C	MT stabilize HCS 20
N#Cc1nccnc1S(=O)(=O)c1cccs1	none (no result: Autophagy mod, Arbovirus inh, MT stabilize HCS, ABCG2 block, ABCB1 block)
c1cnc(N2CCN(c3ncnc4c3oc3ccccc34)CC2)nc1	none (no result: Autophagy mod, Arbovirus inh, MT stabilize HCS, ABCG2 block, ABCB1 block)
CCCn1c(CC)nc([N+](=O)[O-])c1Sc1ccc(F)cc1	none
COc1cc(NC(=O)c2cc(Cl)ccc2Cl)ccc1-c1cc2ccccc2oc1=O	Autophagy mod active

Compound activity as filed in PubChem.
